Data from ChEMBL document CHEMBL1944511, “Bakuchiol derivatives as novel and potent cytotoxic agents: a report” (Eur J Med Chem, 2012).

What was measured:
[1] = test system: HL-60; experiment: Induction of apoptosis in human HL60 cells assessed as loss of mitochondrial membrane potential at 1 uM after 24 hrs by rodamine-123 staining-based flow cytometric analysis (reference value: 6%); type: functional
[2] = test system: HCT-15; experiment: Growth inhibition of human HCT15 cells at 20 uM after 48 hrs by sulpharhodamine B assay; type: functional; settings: HCT-15, 48 h, read-out: GI
In short: (§1)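 This is the SRB protein-stain assay on adherent cells in RPMI-1640/MEM with 10% FCS. Each compound in DMSO (vehicle <0.2%) was applied at a single fixed concentration for 48 h. Cells were fixed with TCA and stained with SRB, and the dye was solubilised in Tris and read at 570/620 nm. Percent growth inhibition is relative to vehicle-treated controls, reported as mean ± SD of three experiments run in triplicate.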

[3] = test system: PC-3; experiment: Growth inhibition of human PC3 cells at 30 uM after 48 hrs by sulpharhodamine B assay; type: functional; settings: PC-3, 48 h, read-out: GI
In short: (§2)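 Cells grown in RPMI-1640/MEM with 10% FCS, penicillin/streptomycin, 37 °C, 5% CO2. Seeded in 96-well plates, allowed to adhere overnight, then exposed 48 h to analogs in DMSO (vehicle <0.2% in controls). TCA-fixed, stained with 0.4% SRB in 1% acetic acid, dye solubilized in 10 mM Tris base, OD 570 nm (ref 620 nm). Mean ± SD of three experiments run in triplicate.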

[4] = test system: A549; experiment: Growth inhibition of human A549 cells at 5 uM after 48 hrs by sulpharhodamine B assay; type: functional; settings: A549, 48 h, read-out: GI; in short: as §1
[5] = test system: A549; experiment: Growth inhibition of human A549 cells at 20 uM after 48 hrs by sulpharhodamine B assay; type: functional; settings: A549, 48 h, read-out: GI; in short: as §1
[6] = test system: HL-60; experiment: Induction of apoptosis in human HL60 cells assessed as loss of mitochondrial membrane potential at 10 uM after 24 hrs by rodamine-123 staining-based flow cytometric analysis (reference value: 6%); type: functional
[7] = test system: HeLa; experiment: Growth inhibition of human HeLa cells at 50 uM after 48 hrs by sulpharhodamine B assay; type: functional; settings: read-out: GI; in short: as §1
[8] = test system: HeLa; experiment: Growth inhibition of human HeLa cells at 30 uM after 48 hrs by sulpharhodamine B assay; type: functional; settings: read-out: GI; in short: as §1
[9] = test system: HL-60; experiment: Cytotoxicity against human HL60 cells after 24 hrs by MTT assay; type: functional, cell-based; settings: for IC50: HL-60, 24 h
In short: (§3)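 Exponentially growing HL-60 cells (1.5×10^4 per well) in 96-well plates were exposed to a range of compound concentrations in DMSO, with vehicle-only controls. MTT (2.5 mg/mL stock) was added for 3–4 h at 37 °C, and formazan was dissolved in DMSO and read at OD 570/620 nm. […] Data are mean ± SD of n = 6 wells from two experiments.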

[10] = test system: A549; experiment: Growth inhibition of human A549 cells at 50 uM after 48 hrs by sulpharhodamine B assay; type: functional; settings: A549, 48 h, read-out: GI; in short: as §1
[11] = test system: OVCAR-5; experiment: Growth inhibition of human OVCAR5 cells at 50 uM after 48 hrs by sulpharhodamine B assay; type: functional; settings: OVCAR-5, 48 h, read-out: GI; in short: as §1
[12] = test system: PC-3; experiment: Growth inhibition of human PC3 cells at 20 uM after 48 hrs by sulpharhodamine B assay; type: functional; settings: PC-3, 48 h, read-out: GI; in short: as §1
[13] = test system: IMR-32; experiment: Growth inhibition of human IMR32 cells at 30 uM after 48 hrs by sulpharhodamine B assay; type: functional; settings: IMR-32, 48 h, read-out: GI; in short: as §1
[14] = test system: THP-1; experiment: Cytotoxicity against human THP1 cells after 48 hrs by sulpharhodamine B assay; type: functional, cell-based; settings: THP-1, 48 h
In short: (§4)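 Cells were grown in RPMI-1640/MEM with 10% FCS and penicillin/streptomycin at 37 °C under 5% CO2, then seeded and left to adhere overnight. Analogs in DMSO (vehicle <0.2%) were added at several concentrations for 48 h. Cells were fixed with cold 50% TCA, stained with 0.4% SRB in 1% acetic acid, solubilised in 10 mM Tris, and read at OD 570/620 nm. IC50 came from non-linear regression.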

[15] = test system: HEp-2; experiment: Growth inhibition of human Hep2 cells at 10 uM after 48 hrs by sulpharhodamine B assay; type: functional; settings: HEp-2, 48 h, read-out: GI; in short: as §1
[16] = test system: THP-1; experiment: Growth inhibition of human THP1 cells at 30 uM after 48 hrs by sulpharhodamine B assay; type: functional; settings: THP-1, 48 h, read-out: GI; in short: as §2
[17] = test system: HEp-2; experiment: Growth inhibition of human Hep2 cells at 20 uM after 48 hrs by sulpharhodamine B assay; type: functional; settings: HEp-2, 48 h, read-out: GI; in short: as §1
[18] = test system: PC-3; experiment: Growth inhibition of human PC3 cells at 5 uM after 48 hrs by sulpharhodamine B assay; type: functional; settings: PC-3, 48 h, read-out: GI; in short: as §2
[19] = test system: A549; experiment: Growth inhibition of human A549 cells at 30 uM after 48 hrs by sulpharhodamine B assay; type: functional; settings: A549, 48 h, read-out: GI; in short: as §1
[20] = test system: SF-295; experiment: Cytotoxicity against human SF295 cells after 48 hrs by sulpharhodamine B assay; type: functional, cell-based; settings: SF-295, 48 h; in short: as §4
[21] = test system: HL-60; experiment: Induction of apoptosis in human HL60 cells assessed as increase in […] sub-G0 fraction at 10 uM by propidium iodide staining-based flow cytometric analysis (reference value: 6%); type: functional
[22] = test system: HEp-2; experiment: Cytotoxicity against human Hep2 cells after 48 hrs by sulpharhodamine B assay; type: functional, cell-based; settings: HEp-2, 48 h; in short: as §4
[23] = test system: PC-3; experiment: Growth inhibition of human PC3 cells at 10 uM after 48 hrs by sulpharhodamine B assay; type: functional; settings: PC-3, 48 h, read-out: GI; in short: as §1
[24] = test system: OVCAR-5; experiment: Growth inhibition of human OVCAR5 cells at 30 uM after 48 hrs by sulpharhodamine B assay; type: functional; settings: OVCAR-5, 48 h, read-out: GI; in short: as §1
[25] = test system: IMR-32; experiment: Growth inhibition of human IMR32 cells at 20 uM after 48 hrs by sulpharhodamine B assay; type: functional; settings: IMR-32, 48 h, read-out: GI; in short: as §1
[26] = test system: HL-60; experiment: Induction of apoptosis in human HL60 cells assessed as loss of mitochondrial membrane potential at 20 uM after 24 hrs by rodamine-123 staining-based flow cytometric analysis (reference value: 6%); type: functional
[27] = test system: THP-1; experiment: Growth inhibition of human THP1 cells at 10 uM after 48 hrs by sulpharhodamine B assay; type: functional; settings: THP-1, 48 h, read-out: GI; in short: as §2
[28] = test system: HL-60; experiment: Cytotoxicity against human HL60 cells by MTT assay; type: functional, cell-based; settings: TDE = time-dependent effect; in short: as §3
[29] = test system: HL-60; experiment: Cytotoxicity against human HL60 cells after 48 hrs by MTT assay; type: functional, cell-based; settings: for IC50: HL-60, 48 h; in short: as §3
[30] = test system: HCT-15; experiment: Cytotoxicity against human HCT15 cells after 48 hrs by sulpharhodamine B assay; type: functional, cell-based; settings: HCT-15, 48 h; in short: as §4
[31] = test system: HL-60; experiment: Induction of apoptosis in human HL60 cells assessed as increase in […] sub-G0 fraction at 1 uM by propidium iodide staining-based flow cytometric analysis (reference value: 6%); type: functional
[32] = test system: PC-3; experiment: Cytotoxicity against human PC3 cells after 48 hrs by sulpharhodamine B assay; type: functional, cell-based; settings: PC-3, 48 h; in short: as §4
[33] = test system: MCF7; experiment: Growth inhibition of human MCF7 cells at 30 uM after 48 hrs by sulpharhodamine B assay; type: functional; settings: MCF7, 48 h, read-out: GI; in short: as §1
[34] = test system: A549; experiment: Growth inhibition of human A549 cells at 10 uM after 48 hrs by sulpharhodamine B assay; type: functional; settings: A549, 48 h, read-out: GI; in short: as §1
[35] = test system: HL-60; experiment: Induction of apoptosis in human HL60 cells assessed as loss of mitochondrial membrane potential after 24 hrs by rodamine-123 staining-based flow cytometric analysis; type: functional, cell-based
[36] = test system: HL-60; experiment: Induction of apoptosis in human HL60 cells assessed as loss of mitochondrial membrane potential at 30 uM after 24 hrs by rodamine-123 staining-based flow cytometric analysis; type: functional
[37] = test system: HCT-15; experiment: Growth inhibition of human HCT15 cells at 10 uM after 48 hrs by sulpharhodamine B assay; type: functional; settings: HCT-15, 48 h, read-out: GI; in short: as §1

COc1ccc(/C=C/[C@](C)(/C=C/c2ccc(O)cc2)CCC=C(C)C)cc1
Activity [1]: 14.4% | inhibition of growth at 20 µM [2]: 61% | inhibition of growth at 30 µM [3]: 50% | inhibition of growth at 5 µM [4]: 24% | inhibition of growth at 20 µM [5]: 69% | Activity [6]: 46.4% | inhibition of growth at 50 µM [7]: 78% | inhibition of growth at 30 µM [8]: 56% | Activity [9]: Dose-dependent effect | IC50 [9]: 16 µM | inhibition of growth at 50 µM [10]: 70% | inhibition of growth at 50 µM [11]: 67% | inhibition of growth at 20 µM [12]: 58% | inhibition of growth at 30 µM [13]: 51% | IC50 [14]: 4.2 µM | inhibition of growth at 10 µM [15]: 46% | inhibition of growth at 30 µM [16]: 60% | inhibition of growth at 20 µM [17]: 58% | inhibition of growth at 5 µM [18]: 23% | inhibition of growth at 30 µM [19]: 55% | IC50 [20]: 22 µM | Activity [21]: 41% | IC50 [22]: 14 µM | inhibition of growth at 10 µM [23]: 41% | inhibition of growth at 30 µM [24]: 50% | inhibition of growth at 20 µM [25]: 40% | Activity [26]: 51.4% | inhibition of growth at 10 µM [27]: 62% | Activity [28]: tde | Activity [29]: Dose-dependent effect | IC50 [29]: 2 µM | IC50 [30]: 13 µM | Activity [31]: 5% | IC50 [32]: 15 µM | inhibition of growth at 30 µM [33]: 52% | inhibition of growth at 10 µM [34]: 47% | Activity [35]: Dose-dependent effect | Activity [36]: 55.4% | inhibition of growth at 10 µM [37]: 50%

CC1C(C(C)(C)O)CCC1(C)/C=C/c1ccc(O)cc1 (stereo not drawn)
Activity [1]: 12.4% | inhibition of growth at 20 µM [2]: 63% | inhibition of growth at 30 µM [3]: 62% | inhibition of growth at 5 µM [4]: 32% | inhibition of growth at 20 µM [5]: 53% | Activity [6]: 31.7% | inhibition of growth at 50 µM [7]: 68% | inhibition of growth at 30 µM [8]: 52% | Activity [9]: Dose-dependent effect | IC50 [9]: 18 µM | inhibition of growth at 50 µM [10]: 76% | inhibition of growth at 50 µM [11]: 75% | inhibition of growth at 20 µM [12]: 57% | inhibition of growth at 30 µM [13]: 57% | IC50 [14]: 3.5 µM | inhibition of growth at 10 µM [15]: 34% | inhibition of growth at 30 µM [16]: 68% | inhibition of growth at 20 µM [17]: 50% | inhibition of growth at 5 µM [18]: 24% | inhibition of growth at 30 µM [19]: 61% | IC50 [20]: 23 µM | Activity [21]: 34% | IC50 [22]: 19 µM | inhibition of growth at 10 µM [23]: 35% | inhibition of growth at 30 µM [24]: 55% | inhibition of growth at 20 µM [25]: 62% | Activity [26]: 49.1% | inhibition of growth at 10 µM [27]: 65% | Activity [28]: tde | Activity [29]: Dose-dependent effect | IC50 [29]: 1.8 µM | IC50 [30]: 13 µM | Activity [31]: 8% | IC50 [32]: 19 µM | inhibition of growth at 30 µM [33]: 58% | inhibition of growth at 10 µM [34]: 40% | Activity [35]: Dose-dependent effect | Activity [36]: 54% | inhibition of growth at 10 µM [37]: 55%
